Among all 2,500 compounds or so, about 460 (18%) were called active. The list is a sample of the results. Values without a mark were called inactive.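 Rule for the calls: active = mean activation above a cutoff of low control average plus 3 SD from the earlier screen (cut at about 12% in these data); inactive = the rest.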

Results on 57 molecules are retold here after PubChem BioAssay AID504382 (The Scripps Research Institute Molecular Screening Center, 2011).

This assay can be described thus: compound fluorescence interference without thin filaments, confirmation, artefact control for cardiac RTF calcium sensitizer project, biochemical (AID 504382). Conditions: IANBD fluorescence interference counterscreen, buffer, EC20 Ca2+; at 7.2 µM; hits give high values; scaled: EC20 calcium 0, EC100 calcium 100. Put shortly:
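Medium: MOPS/KCl/MgCl2/EGTA/NTA/DTT buffer, pH 7.2 | Reagent: EC20 calcium, 0.472 mM | Compound dosing: 7.2 µM single dose | Times: 15 min compound exposure at 25 °C | Signal: Fluorescence, 480/540 nm | Measure: Interference relative to controls | Repeats: Triplicate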
(In general: Counterscreens check selectivity or assay interference.)
For the molecule `COc1cccc(/C=N/Nc2nnc3c(n2)[nH]c2ccccc23)c1OC`, the fluorescence artifact activation was 0.23%. `Cc1cccc(CN2C(=O)N/C(=C/c3ccc(C)s3)C2=O)c1`: the fluorescence artifact activation is 0.03%.

Turning to `CCn1c(SCC(=O)NNC(=O)c2ccco2)nnc1-c1ccco1`, the fluorescence artifact activation is -0.04%.

`O=c1oc2ccccc2cc1-c1ccc(O)cc1O`: the fluorescence artifact activation is 30.6% (active). Then `Cc1ccc(Cn2c(O)c(N=NC(=S)Nc3ccccc3F)c3cc(S(=O)(=O)N4CCOCC4)ccc32)cc1`, with 5.72%; and `COc1ccc(N=Cc2c(O)c3ccccc3n2C(C)=O)cc1`, with 1.91%.

Regarding `COc1cc(/C=C2\SC(=O)NC2=O)ccc1Oc1ccc([N+](=O)[O-])cn1`, the fluorescence artifact activation is 25% (active). Then `Nc1cccc(N2C(=O)c3cccc4c(N)ccc(c34)C2=O)c1`, with 0.16%; and `O=C(c1ccccc1)c1ccncc1`, with 0.03%; and `Cc1cnc(C(=O)Nc2nnc(SCc3c(Cl)cccc3Cl)s2)cn1`, with 1.18%. Then `CC(=O)N(C(C)=O)N1C(=O)c2cccc3c(N4CCOCC4)ccc(c23)C1=O`, with 0.01%. Then `O=C(Cc1cccs1)N1CCN(S(=O)(=O)c2cc(Cl)ccc2Cl)CC1`, with 1.88%. With `O=C(CNCc1cccs1)Nc1ccc(S(=O)(=O)N2CCCCC2)cc1`, the fluorescence artifact activation was 15.8% (active). Next, `O=C(Nc1ccccc1N1CCOCC1)C1CCN(S(=O)(=O)c2ccccc2F)CC1`: -0.05%. For `C[C@@H](NC(=O)c1ncn(C)c1C(=O)N[C@H](C)c1ccccc1)c1ccccc1`, the fluorescence artifact activation is 0%. Then `COc1ccc(CCNC(=O)COC(=O)c2cc(=O)[nH]c3ccccc23)cc1`, with 15.4% (active). Then `CCCCn1c(N)c(N(CC(C)C)C(=O)Cc2ccc(S(=O)(=O)N3CCOCC3)s2)c(=O)[nH]c1=O`, with 3.01%. Then `Cn1cccc1/C=C1\CCC/C(=C\c2cccn2C)C1=O`, with 0.94%; and `CCOc1ccc(N(C(=O)CNC(=O)c2ccco2)C(C(=O)NC2CCCC2)c2ccncc2)cc1` (configuration not stated), with 0.08%.

Turning to `CNC(=O)N(O)C1N(C)C(=O)N(CC(=O)OC)C1(C)C` (configuration not stated), the fluorescence artifact activation was 12.4% (active). As for `Nc1ccc2nc3c(=O)n(C4CCCCC4)c(=O)[nH]c3nc2c1`, the fluorescence artifact activation is 1.78%. Take `COC(=O)c1ccc(Oc2c(F)c(F)nc(N3CCOCC3)c2F)cc1`: the fluorescence artifact activation was -0.07%.

On to `C=C(C)c1sc(-c2ccc(Cl)cc2)nc1C`, for which the fluorescence artifact activation was 0.11%. Then `COc1cccc(F)c1C(=O)NC(=O)Nc1ccc2nc(C)oc2c1`, with 42.8% (active); and `O=C1CC(c2cccc(Oc3ccccc3)c2)NC(=O)N1` (configuration not stated), with 0.02%. For `CC(C)(C)c1cc[n+](-c2[nH]c(=O)sc2/C=N/NC([S-])=Nc2ccccc2)cc1`, the fluorescence artifact activation was 1.92%. For `COc1cccc(C(=O)NC2CC3CCCC(C2)N3CC(=O)Nc2ccc(N(C)C)cc2)c1` (configuration not stated), the fluorescence artifact activation was 3.62%. Next, `COc1cc(OC)c(C(=O)NC2CCCCCC2)cc1OC`: -0.01%; `C=CCn1c(C)c(C(C)=O)c(N2CCN(c3ccccc3)CC2)nc1=S`: 28.9% (active); `CCOC(=O)c1c(NC(=O)COC(=O)Cc2ccccc2[N+](=O)[O-])sc(C(=O)N(C)C)c1C`: -0.03%. Take `C/C(=N\NC(=O)c1cc2c(s1)CCC(C)C2)c1ccc[nH]1` (configuration not stated): the fluorescence artifact activation is 0.04%.

Take `COc1ccc(NC(C)=O)cc1NC(=O)C1CCCN1C(=O)c1cccs1` (configuration not stated): the fluorescence artifact activation is -0.02%. Next, `Cc1nn(C)c(C(=O)N2CCc3ccccc32)c1Br`: 23.4% (active); `COc1ccc(CC(=O)NCc2csc(-c3cccs3)n2)cc1OC`: 0.03%; `COc1ccc2[nH]c(C(=O)N3CCC(Cc4ccccc4)CC3)cc2c1`: 0.13%. Turning to `CCOc1ccc(-n2c(SCC(=O)Nc3ccc(OC)cc3OC)nc3c(c2=O)SCC3)cc1`, the fluorescence artifact activation is 0.76%. For `Nc1c(C(=O)Nc2ccccc2F)sc2nc(Cc3ccccc3)cc(C(F)(F)F)c12`, the fluorescence artifact activation is 0.07%.

Regarding `O=C(CN1CCc2ccccc2C1)Nc1cc(S(=O)(=O)N2CCOCC2)ccc1N1CCOCC1`, the fluorescence artifact activation is 0.07%. Next, `CN1CCCC(OC(=O)c2ccccc2Br)C1` (configuration not stated): 20.7% (active); `CN(C)/C=C/C(=O)c1ccc(Br)s1`: 0.3%. Then `CCN(CC)S(=O)(=O)c1ccc2[nH]c(=O)[nH]c2c1`, with 0.38%; and `Cn1cccc1Cc1nnc(SCC(=O)Nc2ccc(F)cc2F)n1-c1ccc(F)cc1`, with 1.86%.

As for `COc1ccccc1CNC(=O)COC(=O)c1cccc(S(=O)(=O)N2CCOCC2)c1`, the fluorescence artifact activation was 0.16%. Then `Cc1ccccc1Nc1nnc(SCC(=O)c2cc3ccccc3o2)s1`, with -0.07%; and `C=CC[C@@H](CC(=O)N(CCO)Cc1ccccc1)C(=O)N[C@@H](COC(=O)[C@@H](CC=C)Cc1ccc(F)cc1)Cc1ccccc1`, with 0.09%; and `CCOCCCNC(=S)NCCCNc1nc2c(C)cc(C)cc2cc1C#N`, with 0.14%. With `COc1ccc(NC(=O)Cc2ccccc2)cn1`, the fluorescence artifact activation was 0.04%. Next, `CCOC(=O)/C(C#N)=N\Nc1cc(Cl)ccc1OC`: 0.07%; `CCN(c1ccccc1)S(=O)(=O)c1ccc(OC)c(NC(=O)Cn2cnc3c2c(=O)n(C)c(=O)n3C)c1`: 0.38%. Regarding `COc1ccccc1NC(=O)COC(=O)c1cnc(C)cn1`, the fluorescence artifact activation is 14.7% (active). Then `Cc1noc(NS(=O)(=O)c2ccc(NC(=O)CSc3nc4c(cc3C#N)CCC4)cc2)c1C`, with 0.31%; and `O=C1c2ccccc2-c2onc3ccc(Oc4ccccc4)c1c23`, with 0.44%. Next, `O=C(CCSc1nnc(-c2ccco2)o1)Nc1ccccc1`: 24.7% (active); `CCOCCc1nnc(NC(=O)COC)s1`: 0.06%; `COc1cc(CCCN2C(=S)NC[C@@H]2CC2CCCCC2)cc(OC)c1OC`: 7.7%. Next, `CCCn1c(N2CCN(CC(=O)c3c[nH]c4ccccc34)CC2)nc2c1c(=O)[nH]c(=O)n2C`: 0.12%.

In the case of `Cc1cc(C)n2nc(C(=O)N3CCCC(Nc4ccc(C(C)C)cc4)C3)cc2n1` (configuration not stated), the fluorescence artifact activation was 2.67%.
